Assay results from publication PMC11341692 (Nature Communications, 2024).

System: NET formation in human peripheral blood neutrophils
Assay: MPO-ANCA-IC-induced NET formation in primed human peripheral blood neutrophils
Type: cell-based
Details: for MPO-ANCA-IC-induced NET formation: avacopan 0.1 and 1 µM
Outline: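 Neutrophils isolated with Polymorphprep from the blood of healthy volunteers (n = 3). Cells were pretreated 15 min with an NE inhibitor (0, 50, 500 µM) or a C5aR inhibitor (0, 0.1, 1 µM), then primed with 5 ng/ml TNF-α or 100 ng/ml C5a for 15 min at 37 °C. They were seeded on MPO-ANCA-IC-coated chambers at 5 × 10^5/well for 3–4 h at 37 °C, then PFA-fixed and stained for CD15, Cit-H3 and DAPI. DAPI-positive DNA area per neutrophil was taken from three random images per well.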

| Compound | MPO-ANCA-IC-induced NET formation (C5a-primed neutrophils) | MPO-ANCA-IC-induced NET formation (TNF-α-primed neutrophils) | DAPI-positive DNA area per neutrophil (TNF-α + MPO-ANCA-IC, sivelestat 0, 50, and 500 µM) | Neutrophil swelling (fold change) (TNF-α + MPO-ANCA-IC, sivelestat 500 µM) |
| --- | --- | --- | --- | --- |
| Cc1ccc(NC(=O)[C@H]2CCCN(C(=O)c3c(C)cccc3F)[C@H]2c2ccc(NC3CCCC3)cc2)cc1C(F)(F)F [Avacopan, avacopan] | suppressed | but not in TNF-α-primed neutrophils |  |  |
| CC(C)(C)C(=O)Oc1ccc(S(=O)(=O)Nc2ccccc2C(=O)NCC(=O)O)cc1 [Sivelestat] |  |  | reduced by sivelestat dose-dependently and significantly | significantly suppressed |
